From ChEMBL document CHEMBL1124366, “Synthesis and biological properties of N63-carboxamides of teicoplanin antibiotics. Structure-activity relationships” (J Med Chem, 1989)
In brackets after ≈: the same amount, converted by molar mass.

Tests used:
Assay type in all cases: functional
[1] = system: Streptococcus pyogenes; assay: In vivo effective dose given perorally to mice infected with Streptococcus pyogenes C 203; conditions: po
Summary of the method: (§1)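 Mice (five per treatment group, five groups) infected intraperitoneally with about 10⁵ cells of Strep. pyogenes C 203, about 100× the LD50. ED50 (mg/kg) was calculated from the percentage of mice surviving at each dose on day 7.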

[2] = system: Streptococcus pneumoniae; assay: In vitro minimum inhibitory concentration against Streptococcus pneumoniae UC41
[3] = system: Staphylococcus epidermidis; assay: In vitro minimum inhibitory concentration against Staphylococcus epidermis ATCC 12228
[4] = system: Staphylococcus aureus; assay: In vitro minimum inhibitory concentration against Staphylococcus aureus Tour
[5] = system: Staphylococcus haemolyticus; assay: In vitro minimum inhibitory concentration against Staphylococcus hemolyticus 602 cell line; conditions: strain 602
[6] = system: Streptococcus pyogenes; assay: In vitro minimum inhibitory concentration against Streptococcus pyogenes C 203
[7] = system: Streptococcus pyogenes; assay: Subcutaneously administration into mice infected with Streptococcus pyogenes C 203; conditions: sc; summary of the method: as §1
[8] = system: Enterococcus faecalis; assay: In vitro minimum inhibitory concentration against Streptococcus faecalis ATCC 7080

SMILES | ED50 [1] [mg/kg] | MIC [2] [µg/mL] | MIC [3] [µg/mL] | MIC [4] [µg/mL] | MIC [5] [µg/mL] | MIC [6] [µg/mL] | ED50 [7] [mg/kg] | MIC [8] [µg/mL]
CNCCNC(=O)[C@H]1NC(=O)[C@H]2NC(=O)[C@H](NC(=O)[C@@H]3NC(=O)[C@H]4NC(=O)[C@@H](Cc5ccc(c(Cl)c5)Oc5cc3cc(c5O[C@@H]3O[C@@H](CO)[C@@H](O)[C@H](O)[C@@H]3NC(=O)CCCCCCC(C)C)Oc3ccc(cc3Cl)[C@H]2O[C@@H]2O[C@@H](CO)[C@@H](O)[C@H](O)[C@@H]2NC(C)=O)NC(=O)[C@H](N)c2ccc(O)c(c2)Oc2cc(O)cc4c2)c2ccc(O)c(c2)-c2c(O[C@H]3O[C@H](CO)[C@@H](O)[C@@H](O)[C@@H]3O)cc(O)cc21 | 173 | 0.12 (≈ 0.062 µM) | 0.12 (≈ 0.062 µM) | 0.12 (≈ 0.062 µM) | 0.12 (≈ 0.062 µM) | 0.06 (≈ 0.031 µM) | 0.08 | 0.12 (≈ 0.062 µM)
CC(=O)N[C@@H]1[C@H](O[C@@H]2c3ccc(c(Cl)c3)Oc3cc4cc(c3O[C@@H]3O[C@@H](CO)[C@@H](O)[C@H](O)[C@@H]3NC(=O)CCCCCCC(C)C)Oc3ccc(cc3Cl)C[C@H]3NC(=O)[C@H](N)c5ccc(O)c(c5)Oc5cc(O)cc(c5)[C@H](NC3=O)C(=O)N[C@H]4C(=O)N[C@H]3C(=O)N[C@@H]2C(=O)N[C@H](C(=O)NCCCCCCCN(C)C)c2cc(O)cc(O[C@H]4O[C@H](CO)[C@@H](O)[C@@H](O)[C@@H]4O)c2-c2cc3ccc2O)O[C@@H](CO)[C@@H](O)[C@@H]1O | > 300 | 0.12 (≈ 0.0594 µM) | 0.12 (≈ 0.0594 µM) | 0.12 (≈ 0.0594 µM) | 0.5 (≈ 0.248 µM) | 0.06 (≈ 0.0297 µM) | 0.18 | 0.12 (≈ 0.0594 µM)
CC(=O)N[C@@H]1[C@H](O[C@@H]2c3ccc(c(Cl)c3)Oc3cc4cc(c3O[C@@H]3O[C@@H](CO)[C@@H](O)[C@H](O)[C@@H]3NC(=O)CCCCCCC(C)C)Oc3ccc(cc3Cl)C[C@H]3NC(=O)[C@H](N)c5ccc(O)c(c5)Oc5cc(O)cc(c5)[C@H](NC3=O)C(=O)N[C@H]4C(=O)N[C@H]3C(=O)N[C@@H]2C(=O)N[C@H](C(=O)NCCCCCCN)c2cc(O)cc(O[C@H]4O[C@H](CO)[C@@H](O)[C@@H](O)[C@@H]4O)c2-c2cc3ccc2O)O[C@@H](CO)[C@@H](O)[C@@H]1O | > 300 | 0.12 (≈ 0.0607 µM) | 0.06 (≈ 0.0303 µM) | 0.12 (≈ 0.0607 µM) | 0.12 (≈ 0.0607 µM) | 0.06 (≈ 0.0303 µM) | 0.14 | 0.12 (≈ 0.0607 µM)
CC(=O)N[C@@H]1[C@H](O[C@@H]2c3ccc(c(Cl)c3)Oc3cc4cc(c3O[C@@H]3O[C@@H](CO)[C@@H](O)[C@H](O)[C@@H]3NC(=O)CCCCCCC(C)C)Oc3ccc(cc3Cl)C[C@H]3NC(=O)[C@H](N)c5ccc(O)c(c5)Oc5cc(O)cc(c5)[C@H](NC3=O)C(=O)N[C@H]4C(=O)N[C@H]3C(=O)N[C@@H]2C(=O)N[C@H](C(=O)N(C)C)c2cc(O)cc(O[C@H]4O[C@H](CO)[C@@H](O)[C@@H](O)[C@@H]4O)c2-c2cc3ccc2O)O[C@@H](CO)[C@@H](O)[C@@H]1O | 139 | 0.06 (≈ 0.0315 µM) | 0.25 (≈ 0.131 µM) | 0.12 (≈ 0.0629 µM) |  | 0.06 (≈ 0.0315 µM) | 0.08 | 0.12 (≈ 0.0629 µM)
CC(=O)N[C@@H]1[C@H](O[C@@H]2c3ccc(c(Cl)c3)Oc3cc4cc(c3O[C@@H]3O[C@@H](CO)[C@@H](O)[C@H](O)[C@@H]3NC(=O)CCCCCCC(C)C)Oc3ccc(cc3Cl)C[C@H]3NC(=O)[C@H](N)c5ccc(O)c(c5)Oc5cc(O)cc(c5)[C@H](NC3=O)C(=O)N[C@H]4C(=O)N[C@H]3C(=O)N[C@@H]2C(=O)N[C@H](C(=O)N2CCN(C)CC2)c2cc(O)cc(O[C@H]4O[C@H](CO)[C@@H](O)[C@@H](O)[C@@H]4O)c2-c2cc3ccc2O)O[C@@H](CO)[C@@H](O)[C@@H]1O | 115 | 0.12 (≈ 0.0612 µM) | 0.12 (≈ 0.0612 µM) | 0.12 (≈ 0.0612 µM) |  | 0.06 (≈ 0.0306 µM) | < 0.03 | 0.06 (≈ 0.0306 µM)
CC(=O)N[C@@H]1[C@H](O[C@@H]2c3ccc(c(Cl)c3)Oc3cc4cc(c3O[C@@H]3O[C@@H](CO)[C@@H](O)[C@H](O)[C@@H]3NC(=O)CCCCCCC(C)C)Oc3ccc(cc3Cl)C[C@H]3NC(=O)[C@H](N)c5ccc(O)c(c5)Oc5cc(O)cc(c5)[C@H](NC3=O)C(=O)N[C@H]4C(=O)N[C@H]3C(=O)N[C@@H]2C(=O)N[C@H](C(=O)N2CCSCC2)c2cc(O)cc(O[C@H]4O[C@H](CO)[C@@H](O)[C@@H](O)[C@@H]4O)c2-c2cc3ccc2O)O[C@@H](CO)[C@@H](O)[C@@H]1O | 220 | 0.12 (≈ 0.0611 µM) | 0.25 (≈ 0.127 µM) | 0.12 (≈ 0.0611 µM) |  | 0.06 (≈ 0.0305 µM) | 0.08 | 0.12 (≈ 0.0611 µM)
CC(=O)N[C@@H]1[C@H](O[C@@H]2c3ccc(c(Cl)c3)Oc3cc4cc(c3O[C@@H]3O[C@@H](CO)[C@@H](O)[C@H](O)[C@@H]3NC(=O)CCCCCCC(C)C)Oc3ccc(cc3Cl)C[C@H]3NC(=O)[C@H](N)c5ccc(O)c(c5)Oc5cc(O)cc(c5)[C@H](NC3=O)C(=O)N[C@H]4C(=O)N[C@H]3C(=O)N[C@@H]2C(=O)N[C@H](C(=O)NCCN2CCCC2)c2cc(O)cc(O[C@H]4O[C@H](CO)[C@@H](O)[C@@H](O)[C@@H]4O)c2-c2cc3ccc2O)O[C@@H](CO)[C@@H](O)[C@@H]1O | 173 | 0.12 (≈ 0.0607 µM) | 0.12 (≈ 0.0607 µM) | 0.12 (≈ 0.0607 µM) |  | 0.06 (≈ 0.0304 µM) | 0.06 | 0.12 (≈ 0.0607 µM)
CC(=O)N[C@@H]1[C@H](O[C@@H]2c3ccc(c(Cl)c3)Oc3cc4cc(c3O[C@@H]3O[C@@H](CO)[C@@H](O)[C@H](O)[C@@H]3NC(=O)CCCCCCC(C)C)Oc3ccc(cc3Cl)C[C@H]3NC(=O)[C@H](N)c5ccc(O)c(c5)Oc5cc(O)cc(c5)[C@H](NC3=O)C(=O)N[C@H]4C(=O)N[C@H]3C(=O)N[C@@H]2C(=O)N[C@H](C(=O)NCCN2CCOCC2)c2cc(O)cc(O[C@H]4O[C@H](CO)[C@@H](O)[C@@H](O)[C@@H]4O)c2-c2cc3ccc2O)O[C@@H](CO)[C@@H](O)[C@@H]1O | 300 | 0.12 (≈ 0.0602 µM) | 0.12 (≈ 0.0602 µM) | 0.12 (≈ 0.0602 µM) |  | 0.06 (≈ 0.0301 µM) | 0.08 | 0.12 (≈ 0.0602 µM)
CC(=O)N[C@@H]1[C@H](O[C@@H]2c3ccc(c(Cl)c3)Oc3cc4cc(c3O[C@@H]3O[C@@H](CO)[C@@H](O)[C@H](O)[C@@H]3NC(=O)CCCCCCC(C)C)Oc3ccc(cc3Cl)C[C@H]3NC(=O)[C@H](N)c5ccc(O)c(c5)Oc5cc(O)cc(c5)[C@H](NC3=O)C(=O)N[C@H]4C(=O)N[C@H]3C(=O)N[C@@H]2C(=O)N[C@H](C(=O)NC2CN4CCC2CC4)c2cc(O)cc(O[C@H]4O[C@H](CO)[C@@H](O)[C@@H](O)[C@@H]4O)c2-c2cc3ccc2O)O[C@@H](CO)[C@@H](O)[C@@H]1O (stereo not given in full) | 173 | 0.06 (≈ 0.0302 µM) | 0.12 (≈ 0.0604 µM) | 0.12 (≈ 0.0604 µM) |  | 0.06 (≈ 0.0302 µM) | 0.07 | 0.12 (≈ 0.0604 µM)
CCCCN(CCCC)CCCNC(=O)[C@H]1NC(=O)[C@H]2NC(=O)[C@H](NC(=O)[C@@H]3NC(=O)[C@H]4NC(=O)[C@@H](Cc5ccc(c(Cl)c5)Oc5cc3cc(c5O[C@@H]3O[C@@H](CO)[C@@H](O)[C@H](O)[C@@H]3NC(=O)CCCCCCC(C)C)Oc3ccc(cc3Cl)[C@H]2O[C@@H]2O[C@@H](CO)[C@@H](O)[C@H](O)[C@@H]2NC(C)=O)NC(=O)[C@H](N)c2ccc(O)c(c2)Oc2cc(O)cc4c2)c2ccc(O)c(c2)-c2c(O[C@H]3O[C@H](CO)[C@@H](O)[C@@H](O)[C@@H]3O)cc(O)cc21 | 300 | 0.06 (≈ 0.0293 µM) | 0.06 (≈ 0.0293 µM) | 0.25 (≈ 0.122 µM) |  | 0.06 (≈ 0.0293 µM) | 0.1 | 0.12 (≈ 0.0586 µM)
CC(=O)N[C@@H]1[C@H](O[C@@H]2c3ccc(c(Cl)c3)Oc3cc4cc(c3O[C@@H]3O[C@@H](CO)[C@@H](O)[C@H](O)[C@@H]3NC(=O)CCCCCCC(C)C)Oc3ccc(cc3Cl)C[C@H]3NC(=O)[C@H](N)c5ccc(O)c(c5)Oc5cc(O)cc(c5)[C@H](NC3=O)C(=O)N[C@H]4C(=O)N[C@H]3C(=O)N[C@@H]2C(=O)N[C@H](C(=O)NCC(=O)O)c2cc(O)cc(O[C@H]4O[C@H](CO)[C@@H](O)[C@@H](O)[C@@H]4O)c2-c2cc3ccc2O)O[C@@H](CO)[C@@H](O)[C@@H]1O | > 300 | 0.12 (≈ 0.062 µM) | 0.12 (≈ 0.062 µM) | 0.12 (≈ 0.062 µM) |  | 0.12 (≈ 0.062 µM) | 0.23 | 0.25 (≈ 0.129 µM)
